From ChEMBL document CHEMBL4689842, “EUbOPEN Chemogenomics Library wave 1” (2021)

System: U2OS
Experiment: Multiplex assay against U2OS
Type: toxicity, cell-based
Details: human
How it was run: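 Values for tubulin, mitochondrial-mass and membrane-permeability phenotypes are per cents of cells with healthy nuclei. These cells were identified by CellPathfinder machine-learning gating of live cells that had been stained at seeding with Hoechst33342, BioTracker Green Microtubule Cytoskeleton Dye, MitoTracker Red and Annexin V Alexa Fluor 680 and imaged on a CQ1 microscope at 37°C and 5% CO2 after compound addition. The gating first set Hoechst high-intensity objects apart from normal cells, then split normal cells into healthy, pyknosed or fragmented nuclei, and pyknosed cells into mitotic or apoptotic.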

[1] = 12 h, 1 µM, compound concentration 1 uM, replicate 1
[2] = 12 h, 1 µM, compound concentration 1 uM, replicate 2
[3] = 12 h, 10 µM, compound concentration 10 uM, replicate 1
[4] = 12 h, 10 µM, compound concentration 10 uM, replicate 2
[5] = 24 h, 1 µM, compound concentration 1 uM, replicate 1
[6] = 24 h, 1 µM, compound concentration 1 uM, replicate 2
[7] = 24 h, 10 µM, compound concentration 10 uM, replicate 1
[8] = 24 h, 10 µM, compound concentration 10 uM, replicate 2
[9] = 48 h, 1 µM, compound concentration 1 uM, replicate 1
[10] = 48 h, 1 µM, compound concentration 1 uM, replicate 2
[11] = 48 h, 10 µM, compound concentration 10 uM, replicate 1
[12] = 48 h, 10 µM, compound concentration 10 uM, replicate 2

O=C(Cc1ccc(-c2ccc(OCCN3CCOCC3)cc2)cn1)NCc1ccccc1 [TIRBANIBULIN]
Population Apoptotic (%) [1]: 52% | Population Fragmented Nuclei (%) [1]: 10% | Population Healthy Nuclei (%) [1]: 76% | Population Hoechst High Intensity Objects (%) [1]: 7% | Population Membrane Permeable-Phenotype (%) [1]: 8% | Population Mitochondria Different-Phenotype (%) [1]: 20% | Population Mitotic Cells (%) [1]: 47% | Population Normal (%) [1]: 92% | Population Pyknosed Nuclei (%) [1]: 12% | Population Tubulin-Different-Phenotype (%) [1]: 19% | Total Cell Count [1]: 172 | Population Apoptotic (%) [2]: 0% | Population Fragmented Nuclei (%) [2]: 5% | Population Healthy Nuclei (%) [2]: 90% | Population Hoechst High Intensity Objects (%) [2]: 12% | Population Membrane Permeable-Phenotype (%) [2]: 9% | Population Mitochondria Different-Phenotype (%) [2]: 21% | Population Mitotic Cells (%) [2]: 100% | Population Normal (%) [2]: 87% | Population Pyknosed Nuclei (%) [2]: 4% | Population Tubulin-Different-Phenotype (%) [2]: 12% | Total Cell Count [2]: 108 | Population Apoptotic (%) [3]: 21% | Population Fragmented Nuclei (%) [3]: 10% | Population Healthy Nuclei (%) [3]: 72% | Population Hoechst High Intensity Objects (%) [3]: 10% | Population Membrane Permeable-Phenotype (%) [3]: 8% | Population Mitochondria Different-Phenotype (%) [3]: 16% | Population Mitotic Cells (%) [3]: 78% | Population Normal (%) [3]: 89% | Population Pyknosed Nuclei (%) [3]: 16% | Population Tubulin-Different-Phenotype (%) [3]: 10% | Total Cell Count [3]: 169 | Population Apoptotic (%) [4]: 50% | Population Fragmented Nuclei (%) [4]: 13% | Population Healthy Nuclei (%) [4]: 78% | Population Membrane Permeable-Phenotype (%) [4]: 4% | Population Mitochondria Different-Phenotype (%) [4]: 19% | Population Mitotic Cells (%) [4]: 50% | Population Pyknosed Nuclei (%) [4]: 7% | Population Tubulin-Different-Phenotype (%) [4]: 12% | Total Cell Count [4]: 81 | Population Apoptotic (%) [5]: 34% | Population Fragmented Nuclei (%) [5]: 20% | Population Healthy Nuclei (%) [5]: 50% | Population Hoechst High Intensity Objects (%) [5]: 8% | Population Membrane Permeable-Phenotype (%) [5]: 9% | Population Mitochondria Different-Phenotype (%) [5]: 35% | Population Mitotic Cells (%) [5]: 65% | Population Normal (%) [5]: 91% | Population Pyknosed Nuclei (%) [5]: 29% | Population Tubulin-Different-Phenotype (%) [5]: 21% | Total Cell Count [5]: 227 | Population Apoptotic (%) [6]: 61% | Population Fragmented Nuclei (%) [6]: 16% | Population Healthy Nuclei (%) [6]: 66% | Population Hoechst High Intensity Objects (%) [6]: 9% | Population Membrane Permeable-Phenotype (%) [6]: 6% | Population Mitochondria Different-Phenotype (%) [6]: 44% | Population Mitotic Cells (%) [6]: 38% | Population Normal (%) [6]: 90% | Population Pyknosed Nuclei (%) [6]: 17% | Population Tubulin-Different-Phenotype (%) [6]: 10% | Total Cell Count [6]: 155 | Population Apoptotic (%) [7]: 34% | Population Fragmented Nuclei (%) [7]: 15% | Population Healthy Nuclei (%) [7]: 64% | Population Hoechst High Intensity Objects (%) [7]: 8% | Population Membrane Permeable-Phenotype (%) [7]: 8% | Population Mitochondria Different-Phenotype (%) [7]: 46% | Population Mitotic Cells (%) [7]: 65% | Population Normal (%) [7]: 91% | Population Pyknosed Nuclei (%) [7]: 20% | Population Tubulin-Different-Phenotype (%) [7]: 11% | Total Cell Count [7]: 160 | Population Apoptotic (%) [8]: 66% | Population Fragmented Nuclei (%) [8]: 19% | Population Healthy Nuclei (%) [8]: 57% | Population Hoechst High Intensity Objects (%) [8]: 10% | Population Membrane Permeable-Phenotype (%) [8]: 10% | Population Mitochondria Different-Phenotype (%) [8]: 40% | Population Mitotic Cells (%) [8]: 33% | Population Normal (%) [8]: 89% | Population Pyknosed Nuclei (%) [8]: 23% | Population Tubulin-Different-Phenotype (%) [8]: 13% | Total Cell Count [8]: 82 | Population Apoptotic (%) [9]: 67% | Population Fragmented Nuclei (%) [9]: 24% | Population Healthy Nuclei (%) [9]: 40% | Population Hoechst High Intensity Objects (%) [9]: 9% | Population Membrane Permeable-Phenotype (%) [9]: 7% | Population Mitochondria Different-Phenotype (%) [9]: 39% | Population Mitotic Cells (%) [9]: 32% | Population Normal (%) [9]: 90% | Population Pyknosed Nuclei (%) [9]: 35% | Population Tubulin-Different-Phenotype (%) [9]: 25% | Total Cell Count [9]: 340 | Population Apoptotic (%) [10]: 75% | Population Fragmented Nuclei (%) [10]: 22% | Population Healthy Nuclei (%) [10]: 45% | Population Hoechst High Intensity Objects (%) [10]: 11% | Population Membrane Permeable-Phenotype (%) [10]: 29% | Population Mitochondria Different-Phenotype (%) [10]: 64% | Population Mitotic Cells (%) [10]: 25% | Population Normal (%) [10]: 88% | Population Pyknosed Nuclei (%) [10]: 32% | Population Tubulin-Different-Phenotype (%) [10]: 35% | Total Cell Count [10]: 239 | Population Apoptotic (%) [11]: 64% | Population Fragmented Nuclei (%) [11]: 24% | Population Healthy Nuclei (%) [11]: 32% | Population Hoechst High Intensity Objects (%) [11]: 10% | Population Membrane Permeable-Phenotype (%) [11]: 15% | Population Mitochondria Different-Phenotype (%) [11]: 63% | Population Mitotic Cells (%) [11]: 35% | Population Normal (%) [11]: 89% | Population Pyknosed Nuclei (%) [11]: 43% | Population Tubulin-Different-Phenotype (%) [11]: 22% | Total Cell Count [11]: 174 | Population Apoptotic (%) [12]: 70% | Population Fragmented Nuclei (%) [12]: 23% | Population Healthy Nuclei (%) [12]: 45% | Population Hoechst High Intensity Objects (%) [12]: 11% | Population Membrane Permeable-Phenotype (%) [12]: 44% | Population Mitochondria Different-Phenotype (%) [12]: 68% | Population Mitotic Cells (%) [12]: 29% | Population Normal (%) [12]: 88% | Population Pyknosed Nuclei (%) [12]: 30% | Population Tubulin-Different-Phenotype (%) [12]: 36% | Total Cell Count [12]: 85
